Source: ChEMBL document CHEMBL1123371, “5-HT1 and 5-HT2 binding characteristics of some quipazine analogues” (J Med Chem, 1986)
Active and inactive are the calls of the source. The rule behind the calls is not given here.

How the values were obtained:
[1] = target: Serotonin 2 (5-HT2) receptor (Rattus norvegicus, UniProt P30994+P08909+P14842); assay: Displacement of [3H]ketanserin from 5-hydroxytryptamine 2 receptor of rat cortical membrane homogenates
[2] = Displacement of [3H]5-HT from 5-hydroxytryptamine 1 receptor of rat cortical membrane homogenates
Rattus norvegicus [3] = assay: Compound was evaluated in stimulus generalization test using animals trained to discriminate TFMPP from saline, and the mean responses per min at dose of 0.5 mg/kg; type: functional
Outline: (§1)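 Male Sprague-Dawley rats (n = 6) trained to discriminate 0.5 mg/kg TFMPP HCl from saline on a two-lever operant task, VI 15-s food reward. Challenge doses were given ip in random order 15 min before a 2.5-min extinction test, with at least three training sessions between tests. Fewer than five total responses was scored as disruption.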

Rattus norvegicus [4] = assay: Compound was evaluated in stimulus generalization test using animals trained to discriminate TFMPP from saline, and the drug appropriate responding at dose of 0.5 mg/kg; type: functional; outline: as §1
Rattus norvegicus [5] = assay: Stimulus generalization studies in TFMPP trained animals and the number of animals responding /number to receive dose of drug was determined at dose of 0.5 mg/kg; 6/6; type: functional; outline: as §1
Rattus norvegicus [6] = assay: Compound was evaluated in stimulus generalization test using animals trained to discriminate DOM from saline, and the drug appropriate responding at dose of 0.5 mg/kg; Not responding; type: functional, organism-based; design: dose 0.5 mg/kg
Outline: (§2)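 Male Sprague-Dawley rats (n = 10) trained to discriminate 1.0 mg/kg DOM HCl from saline on a two-lever operant task, VI 15-s food reinforcement. Test doses were given ip in random order, 15 min pre-session, with at least three training sessions between tests. Responding was scored in a 2.5-min extinction session. Rats with fewer than five total responses were counted as disrupted.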

Rattus norvegicus [7] = assay: Compound was evaluated in stimulus generalization test using animals trained to discriminate DOM from saline, and the drug appropriate responding at dose of 2.0 mg/kg; Not responding; type: functional, organism-based; design: dose 2 mg/kg; outline: as §2
Rattus norvegicus [8] = assay: Compound was evaluated in stimulus generalization test using animals trained to discriminate DOM from saline, and the drug appropriate responding at dose of 0.05 mg/kg; type: functional; outline: as §2
Rattus norvegicus [9] = assay: Compound was evaluated in stimulus generalization test using animals trained to discriminate DOM from saline, and the mean responses per min at dose of 0.1 mg/kg; type: functional; outline: as §2
Rattus norvegicus [10] = assay: Compound was evaluated in stimulus generalization test using animals trained to discriminate DOM from saline, and the mean responses per min at dose of 0.05 mg/kg; type: functional; outline: as §2
Rattus norvegicus [11] = assay: Compound was evaluated in stimulus generalization test using animals trained to discriminate DOM from saline, and the drug appropriate responding at dose of 0.3 mg/kg; Not responding; type: functional, organism-based; design: dose 0.3 mg/kg; outline: as §2
Rattus norvegicus [12] = assay: Compound was evaluated in stimulus generalization test using animals trained to discriminate DOM from saline, and the drug appropriate responding at dose of 0.1 mg/kg; type: functional; outline: as §2

| Compound | Ki [1] [µM] | Ki [2] [µM] | also measured |
| --- | --- | --- | --- |
| c1ccc2nc(N3CCNCC3)ccc2c1 [QUIPAZINE] | 0.23 | 0.23 |  |
| COc1cccc2ccc(N3CCCCC3)nc12 | 71 | 33 |  |
| FC(F)(F)c1cccc(N2CCNCC2)c1 |  |  | Mean response/min (Rattus norvegicus [3]): 18.2; Drug responding (Rattus norvegicus [4]): 92%; Activity (Rattus norvegicus [5]): 6 |
| COc1cccc2ccc(N)nc12 | 35 | 10.4 |  |
| CCCN(CCC)c1ccc2ccccc2n1 | 50 | 25 |  |
| c1ccc(N2CCNCC2)cc1 [PHENYLPIPERAZINE] | 2.1 | 0.135 | Drug responding (Rattus norvegicus [6]): inactive; Drug responding (Rattus norvegicus [7]): inactive; Drug responding (Rattus norvegicus [8]): 7%; Mean response/min (Rattus norvegicus [9]): 11.9; Mean response/min (Rattus norvegicus [10]): 13.1; Drug responding (Rattus norvegicus [11]): inactive; Drug responding (Rattus norvegicus [12]): 8% |
| NC1CCc2ccccc2C1 (configuration not stated) | 11.1 | 0.38 |  |
